Measured values gathered from unrelated publications.
Compare with care: the assays were run in different laboratories.
Read-out: enzyme activity
Action: inhibitor
CDK2 with cyclin A: Cyclin-dependent kinase 2, with cyclin A (CDK2, Homo sapiens, UniProt P24941)
CDK2 with cyclin E: Cyclin-dependent kinase 2, with cyclin E (CDK2, Homo sapiens, UniProt P24941)

| SMILES | target | assay | conditions | remaining activity |
| --- | --- | --- | --- | --- |
| Cc1sc(C(=O)NC2COC2)cc1-n1cc(NC(=O)Nc2c(F)cccc2Cl)cn1 | Cyclin-dependent kinase 2, with cyclin E2 (CDK2, Homo sapiens, UniProt P24941) | – | 10 µM | 90.8% |
| COc1cc(Nc2cnc(C#N)c(O[C@H](C)CN(C)C)n2)ncc1-c1cnn(C)c1 | CDK2 with cyclin A | radiometric | 1 µM | 114% |
| CC(C)(C)C(=O)c1sc(NC2CCCCC2)nc1N | CDK2 with cyclin A | – | 10 µM | 13% |
| COc1cc(Cl)c(C(=O)N[C@@H](CN[C@H]2CC[C@@H](N)CC2)Cc2ccc(C#N)cc2)cc1-c1ccc(CN[C@H](C)c2ccc(C)cc2)o1 | CDK2 with cyclin E | – | 1 µM | 90% |
| Cc1cnc(NC2CCOCC2)nc1-n1cnc(C(=O)NC(CN)c2cc(F)cc(Cl)c2)c1 (stereo not drawn) | CDK2 with cyclin E | radiometric | 1 µM | 3% |
| Cn1c(=O)n(-c2ccc(C(C)(C)C#N)cc2)c2c3cc(-c4cnc5ccccc5c4)ccc3ncc21 | CDK2 with cyclin A | – | 10 µM | 74% |
| O=C(Nc1cnn(-c2csc(C(=O)NC3COC3)c2)c1)Nc1ccccc1Cl | Cyclin-dependent kinase 2, with cyclin O (CDK2, Homo sapiens, UniProt P24941) | – | 5 µM | 93.2% |
| Nc1nc(NC2CCCCC2)sc1C(=O)c1ccccc1 | CDK2 with cyclin A | – | 10 µM | 5% |
| FC(F)c1nc2ccccc2n1-c1nc(N2CCOCC2)nc(N2CCOCC2)n1 | CDK2 with cyclin A | – | 10 µM | 77% |
| O=C(Nc1cnn(-c2csc(C(=O)NC3COC3)c2)c1)Nc1c(F)cccc1Cl | Cyclin-dependent kinase 2, with cyclin A1 (CDK2, Homo sapiens, UniProt P24941) | – | 5 µM | 94.2% |
| CC(C)(C)c1nc2c(s1)c1nc(N)ncc1c1ccc(NS(=O)(=O)c3c(F)cccc3F)c(F)c12 | Cyclin-dependent kinase 2, with cyclin A2 (CDK2, Homo sapiens, UniProt P24941) | radiometric | 1 µM | 70% |
| CC(C)(O)[C@H]1CC[C@H](Nc2ccc3ncc(-c4cccc(C(F)(F)F)c4)n3n2)CC1 | CDK2 with cyclin A | – | 1 µM | 96.9% |
| Cc1ccc(Nc2nccc(N(C)c3ccc4c(C)n(C)nc4c3)n2)cc1S(N)(=O)=O | CDK2 with cyclin A | – | 0.5 µM | 96.1% |
| CC(C)(C)c1nc(-c2cccc(NS(=O)(=O)c3c(F)cccc3F)c2F)c(-c2ccnc(N)n2)s1 | Cyclin-dependent kinase 2, with cyclin E1 (CDK2, Homo sapiens, UniProt P24941) | radiometric | 1 µM | 90% |
| Cc1ccc(C(=O)Nc2ccc(CN3CCN(C)CC3)c(C(F)(F)F)c2)cc1C#Cc1cnc2cccnn12 | Cyclin-dependent kinase 2 (CDK2, Homo sapiens, UniProt P24941) | – | 23.5 nM | 96% |
